Assay results taken from ChEMBL document CHEMBL4689842, “EUbOPEN Chemogenomics Library wave 1” (2021).
“And” between values parts separate entries of the source, which are not always exact repeats. Equal entries are not always repeated.

Key:
Type in all cases: toxicity, cell-based
HEK-293T = test: Incucyte cell viability with HEK293T; conditions: human, 10 µM, compound concentration 10 uM; note: filed as whole numbers so only -1 and 0 and 1 occur
U2OS [1] = test: Multiplex assay against U2OS; conditions: human, 10 µM, compound concentration 10 uM
Method in brief: (§1)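 On a CQ1 microscope at 37°C and 5% CO2, live cells were imaged after compound addition. They had been stained at seeding with Hoechst33342, BioTracker Green Microtubule Cytoskeleton Dye, MitoTracker Red and Annexin V Alexa Fluor 680. CellPathfinder machine-learning gating assigned cells to Hoechst high-intensity objects or normal cells, normal cells to healthy, pyknosed or fragmented nuclei, and pyknosed cells to mitotic or apoptotic. Tubulin, mitochondrial-mass and membrane-permeability phenotypes are per cents of healthy-nucleus cells.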

U2OS [2] = test: Incucyte cell viability with U2OS; conditions: human, 10 µM, compound concentration 10 uM; note: filed as whole numbers so only -1 and 0 and 1 occur
Fibroblast = test: Multiplex assay against human fibroblast; conditions: 10 µM, compound concentration 10 uM; method in brief: as §1
[3] = 6 h, replicate number 1, timepoint 6 hours
[4] = 12 h, replicate number 1, timepoint 12 hours
[5] = 18 h, replicate number 1, timepoint 18 hours
[6] = 24 h, replicate number 1, timepoint 24 hours

In the case of C1=N/C2=N/c3ccc(OCCN4CCCC4)c(c3)COC/C=C\COCc3cccc(c3)C(=C1)N2, the “Growth Rate” value (HEK-293T; [3]) is reported as 0, the “Growth Rate” value (HEK-293T; [4]) is reported as 0 and the “Growth Rate” value (HEK-293T; [5]) is reported as 0. The “Growth Rate” value (HEK-293T; [6]) was 0, the “Population Apoptotic (%)” value (U2OS [1]; 12 h, replicate 1) was 87% and 88% and 55% and the “Population Fragmented Nuclei (%)” value (U2OS [1]; 12 h, replicate 1) was 35% and 19% and 20%. The “Population Hoechst High Intensity Objects (%)” value (U2OS [1]; 12 h, replicate 1) was 6% and 13%, the “Population Normal (%)” value (U2OS [1]; 12 h, replicate 1) was 93% and 86% and the “Population Pyknosed Nuclei (%)” value (U2OS [1]; 12 h, replicate 1) was 44% and 67% and 25%. For the same compound, the “Population Tubulin-Different-Phenotype (%)” value (U2OS [1]; 12 h, replicate 1) was 94% and 60%, the “Total Cell Count” value (U2OS [1]; 12 h, replicate 1) was 194 and 177 and 149 and the “Population Apoptotic (%)” value (U2OS [1]; 12 h, replicate 2) was 90% and 68%. For the same compound, the “Population Fragmented Nuclei (%)” value (U2OS [1]; 12 h, replicate 2) was 53% and 29%, the “Population Hoechst High Intensity Objects (%)” value (U2OS [1]; 12 h, replicate 2) was 16% and 10% and 7% and the “Population Normal (%)” value (U2OS [1]; 12 h, replicate 2) was 83% and 89% and 92%. For the same compound, the “Population Pyknosed Nuclei (%)” value (U2OS [1]; 12 h, replicate 2) was 27% and 53% and 22%, the “Population Tubulin-Different-Phenotype (%)” value (U2OS [1]; 12 h, replicate 2) was 55% and 100% and 43% and the “Total Cell Count” value (U2OS [1]; 12 h, replicate 2) was 154 and 71 and 158. The “Population Apoptotic (%)” value (U2OS [1]; 24 h, replicate 1) was 98% and 82%, the “Population Fragmented Nuclei (%)” value (U2OS [1]; 24 h, replicate 1) was 23% and 31% and 11% and the “Population Hoechst High Intensity Objects (%)” value (U2OS [1]; 24 h, replicate 1) was 14% and 15%. For the same compound, the “Population Mitochondria Different-Phenotype (%)” value (U2OS [1]; 24 h, replicate 1) was 100% and 88% and 63%, the “Population Normal (%)” value (U2OS [1]; 24 h, replicate 1) was 85% and 84% and the “Population Pyknosed Nuclei (%)” value (U2OS [1]; 24 h, replicate 1) was 75% and 54% and 32%. For the same compound, the “Population Tubulin-Different-Phenotype (%)” value (U2OS [1]; 24 h, replicate 1) was 100% and 88% and 69%, the “Total Cell Count” value (U2OS [1]; 24 h, replicate 1) was 179 and 191 and 200 and the “Population Apoptotic (%)” value (U2OS [1]; 24 h, replicate 2) was 100% and 96% and 88%. The “Population Membrane Permeable-Phenotype (%)” value (U2OS [1]; 24 h, replicate 2) was 50% and 81% and 33%, the “Population Mitochondria Different-Phenotype (%)” value (U2OS [1]; 24 h, replicate 2) was 20% and 57% and the “Population Mitotic Cells (%)” value (U2OS [1]; 24 h, replicate 2) was 0% and 3% and 11%. For the same compound, the “Population Normal (%)” value (U2OS [1]; 24 h, replicate 2) was 83% and 67% and 90%, the “Population Tubulin-Different-Phenotype (%)” value (U2OS [1]; 24 h, replicate 2) was 40% and 61% and the “Total Cell Count” value (U2OS [1]; 24 h, replicate 2) was 154 and 69 and 193. The “Population Apoptotic (%)” value (U2OS [1]; 48 h, replicate 1) was 100%, the “Population Fragmented Nuclei (%)” value (U2OS [1]; 48 h, replicate 1) was 28% and the “Population Healthy Nuclei (%)” value (U2OS [1]; 48 h, replicate 1) was 1%. For the same compound, the “Population Hoechst High Intensity Objects (%)” value (U2OS [1]; 48 h, replicate 1) was 16%, the “Population Membrane Permeable-Phenotype (%)” value (U2OS [1]; 48 h, replicate 1) was 100% and the “Population Mitochondria Different-Phenotype (%)” value (U2OS [1]; 48 h, replicate 1) was 100%. For the same compound, the “Population Mitotic Cells (%)” value (U2OS [1]; 48 h, replicate 1) was 0%, the “Population Normal (%)” value (U2OS [1]; 48 h, replicate 1) was 83% and the “Population Pyknosed Nuclei (%)” value (U2OS [1]; 48 h, replicate 1) was 70%. For the same compound, the “Population Tubulin-Different-Phenotype (%)” value (U2OS [1]; 48 h, replicate 1) was 100%, the “Total Cell Count” value (U2OS [1]; 48 h, replicate 1) was 162 and the “Population Fragmented Nuclei (%)” value (U2OS [1]; 48 h, replicate 2) was 19%. The “Population Healthy Nuclei (%)” value (U2OS [1]; 48 h, replicate 2) was 33%, the “Population Hoechst High Intensity Objects (%)” value (U2OS [1]; 48 h, replicate 2) was 37% and the “Population Membrane Permeable-Phenotype (%)” value (U2OS [1]; 48 h, replicate 2) was 92%. The “Population Mitochondria Different-Phenotype (%)” value (U2OS [1]; 48 h, replicate 2) was 92%, the “Population Normal (%)” value (U2OS [1]; 48 h, replicate 2) was 62% and the “Population Pyknosed Nuclei (%)” value (U2OS [1]; 48 h, replicate 2) was 47%. The “Population Tubulin-Different-Phenotype (%)” value (U2OS [1]; 48 h, replicate 2) was 92%, the “Total Cell Count” value (U2OS [1]; 48 h, replicate 2) was 70 and the “Growth Rate” value (U2OS [2]; 0 h, replicate number 1, timepoint 0 hours) was 0. For the same compound, the “Growth Rate” value (U2OS [2]; [3]) was 0, the “Growth Rate” value (U2OS [2]; [4]) was 0 and the “Growth Rate” value (U2OS [2]; [5]) was 0. The “Growth Rate” value (U2OS [2]; [6]) was 0, the “Population Apoptotic (%)” value (Fibroblast; 12 h, replicate 1) was 82% and 50% and 69% and the “Population Fragmented Nuclei (%)” value (Fibroblast; 12 h, replicate 1) was 23% and 19% and 32%. The “Population Hoechst High Intensity Objects (%)” value (Fibroblast; 12 h, replicate 1) was 13% and 8% and 12%, the “Population Membrane Permeable-Phenotype (%)” value (Fibroblast; 12 h, replicate 1) was 0% and 2% and 3% and the “Population Mitotic Cells (%)” value (Fibroblast; 12 h, replicate 1) was 17% and 49% and 30%. The “Population Normal (%)” value (Fibroblast; 12 h, replicate 1) was 86% and 91% and 87%, the “Population Apoptotic (%)” value (Fibroblast; 12 h, replicate 2) was 68% and 44% and 90% and the “Population Fragmented Nuclei (%)” value (Fibroblast; 12 h, replicate 2) was 66% and 46% and 29%. For the same compound, the “Population Normal (%)” value (Fibroblast; 12 h, replicate 2) was 60% and 68% and 89%, the “Population Pyknosed Nuclei (%)” value (Fibroblast; 12 h, replicate 2) was 24% and 18% and 53% and the “Total Cell Count” value (Fibroblast; 12 h, replicate 2) was 108 and 72 and 71. The “Population Apoptotic (%)” value (Fibroblast; 24 h, replicate 1) was 82% and 61% and 58%, the “Population Fragmented Nuclei (%)” value (Fibroblast; 24 h, replicate 1) was 35% and 32% and 34% and the “Population Hoechst High Intensity Objects (%)” value (Fibroblast; 24 h, replicate 1) was 15% and 6% and 13%. For the same compound, the “Population Mitotic Cells (%)” value (Fibroblast; 24 h, replicate 1) was 17% and 38% and 41% and the “Population Normal (%)” value (Fibroblast; 24 h, replicate 1) was 84% and 93% and 86%.
